Assay results from ChEMBL document CHEMBL2331482, “Synthesis of some new 2-(3-pyridyl)-4,5-disubstituted thiazoles as potent antimicrobial agents” (2013).
Converted amounts (≈) assume the structure as drawn. The source made the active and inactive calls. No cut-off for these calls is given here.

Legend:
Type in all cases: functional
[1] = system: Staphylococcus epidermidis; test: Antibacterial activity against Staphylococcus epidermidis RCMB 010024 assessed as growth inhibition after 24 hrs by twofold serial dilution method; details: RCMB 010024, 24 h
Method in brief: (§1)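 Broth microdilution in Müller–Hinton broth, 96-well plates. Only compounds giving disc-diffusion zones >10 mm were tested. DMF stocks (1000 µg/mL) were diluted twofold to a final 500–0.007 µg/mL, with about 10^6 CFU/mL bacteria. Sealed plates ran 24 h at 37 °C in a humid chamber. MIC was the lowest concentration with no visible turbidity. DMF and uninoculated-medium controls were included.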

Shigella flexneri = test: Antibacterial activity against Shigella flexneri RCMB 0100542 assessed as growth inhibition after 24 hrs by twofold serial dilution method; method in brief: as §1
Pseudomonas aeruginosa = test: Antibacterial activity against Pseudomonas aeruginosa RCMB 010043 assessed as growth inhibition after 24 hrs by twofold serial dilution method; method in brief: as §1
Aspergillus clavatus = test: Antifungal activity against Aspergillus clavatus RCMB 02593 assessed as growth inhibition after 48 hrs by twofold serial dilution method; details: RCMB 02593, 48 h
Method in brief: (§2)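 Fungi were tested by microdilution in Sabouraud liquid medium. Only compounds with disc-diffusion zones >10 mm went on to this test. DMF stocks (1000 µg/mL) were serially diluted twofold to 500–0.007 µg/mL. Sealed plates were held 48 h at 25 °C in a humid chamber. MIC was the lowest concentration without visible turbidity. DMF and uninoculated-medium controls ran in parallel.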

Enterococcus faecalis = test: Antibacterial activity against Enterococcus faecalis RCMB 010068 assessed as growth inhibition after 24 hrs by twofold serial dilution method; method in brief: as §1
Bacillus subtilis = test: Antibacterial activity against Bacillus subtilis RCMB 010063 assessed as growth inhibition after 24 hrs by twofold serial dilution method; details: RCMB 010063, 24 h; method in brief: as §1
Neisseria gonorrhoeae = test: Antibacterial activity against Neisseria gonorrhoeae RCMB 010076 assessed as growth inhibition after 24 hrs by twofold serial dilution method; method in brief: as §1
Geotrichum candidum = test: Antifungal activity against Geotricum candidum RCMB 05096 assessed as growth inhibition after 48 hrs by twofold serial dilution method; details: RCMB 05096, 48 h; method in brief: as §2
Streptococcus pyogenes = test: Antibacterial activity against Streptococcus pyogenes RCMB 010015 assessed as growth inhibition after 24 hrs by twofold serial dilution method; method in brief: as §1
Candida albicans = test: Antifungal activity against Candida albicans RCMB 05035 assessed as growth inhibition after 48 hrs by twofold serial dilution method; method in brief: as §2
Aspergillus fumigatus = test: Antifungal activity against Aspergillus fumigatus RCMB 02564 assessed as growth inhibition after 48 hrs by twofold serial dilution method; details: RCMB 02564, 48 h; method in brief: as §2
Talaromyces marneffei = test: Antifungal activity against Penicillium marneffei RCMB 01267 assessed as growth inhibition after 48 hrs by twofold serial dilution method; method in brief: as §2
Staphylococcus aureus = test: Antibacterial activity against Staphylococcus aureus RCMB 010027 assessed as growth inhibition after 24 hrs by twofold serial dilution method; details: RCMB 010027, 24 h; method in brief: as §1
Proteus vulgaris = test: Antibacterial activity against Proteus vulgaris RCMB 010085 assessed as growth inhibition after 24 hrs by twofold serial dilution method; method in brief: as §1
Klebsiella pneumoniae = test: Antibacterial activity against Klebsiella pneumoniae RCMB 010093 assessed as growth inhibition after 24 hrs by twofold serial dilution method; method in brief: as §1
[2] = system: Staphylococcus epidermidis; test: Ratio of ampicillin MIC to compound MIC for Staphylococcus epidermidis RCMB 010024

Compound | MIC [1] [µg/mL] | MIC (Shigella flexneri) | MIC (Pseudomonas aeruginosa) | MIC (Aspergillus clavatus) [µg/mL] | MIC (Enterococcus faecalis; RCMB 010068, 24 h) [µg/mL] | MIC (Bacillus subtilis) [µg/mL] | MIC (Neisseria gonorrhoeae) | MIC (Geotrichum candidum) [µg/mL] | MIC (Streptococcus pyogenes) | MIC (Aspergillus fumigatus) [µg/mL] | MIC (Talaromyces marneffei; RCMB 01267, 48 h) [µg/mL] | MIC (Staphylococcus aureus) [µg/mL] | MIC (Proteus vulgaris) | MIC (Klebsiella pneumoniae) | MIC (Streptococcus pyogenes; RCMB 010015, 24 h) [µg/mL] | MIC (Shigella flexneri; RCMB 0100542, 24 h) [µg/mL] | MIC (Pseudomonas aeruginosa; RCMB 010043, 24 h) [µg/mL] | MIC (Candida albicans; RCMB 05035, 48 h) [µg/mL] | MIC (Proteus vulgaris; RCMB 010085, 24 h) [µg/mL] | MIC (Klebsiella pneumoniae; RCMB 010093, 24 h) [µg/mL] | other results
Cc1nc(-c2cccnc2)sc1C1=NNC(c2ccccc2)C1 (stereo unspecified) | 62.5 (≈ 195 µM) | inactive | inactive | 62.5 (≈ 195 µM) | 125 (≈ 390 µM) | 62.5 (≈ 195 µM) | inactive | 62.5 (≈ 195 µM) | inactive | 125 (≈ 390 µM) | 250 (≈ 780 µM) | 125 (≈ 390 µM) | inactive | inactive |  |  |  |  |  |  | MIC (Candida albicans): inactive
CC1(C)S[C@@H]2[C@H](NC(=O)[C@H](N)c3ccccc3)C(=O)N2[C@H]1C(=O)O [AMPICILLIN] | 0.48 (≈ 1.37 µM) |  |  |  | 1.95 (≈ 5.58 µM) | 0.007 (≈ 0.02 µM) |  |  |  |  |  | 0.06 (≈ 0.172 µM) |  |  | 0.24 (≈ 0.687 µM) |  |  |  |  |  | 
Cc1nc(-c2cccnc2)sc1C(=O)/C=C/c1ccccc1[N+](=O)[O-] | 0.97 (≈ 2.76 µM) |  |  | 31.2 (≈ 88.9 µM) | 62.5 (≈ 178 µM) | 0.97 (≈ 2.76 µM) |  | 7.81 (≈ 22.2 µM) |  | 7.81 (≈ 22.2 µM) | 15.8 (≈ 45.1 µM) | 3.9 (≈ 11.1 µM) |  |  | 62.5 (≈ 178 µM) | 7.81 (≈ 22.2 µM) | 125 (≈ 356 µM) | 31.2 (≈ 88.9 µM) | 7.81 (≈ 22.2 µM) | 0.97 (≈ 2.76 µM) | MIC (Neisseria gonorrhoeae; RCMB 010076, 24 h): 125 µg/mL (≈ 356 µM)
CC(=O)Nc1ccc(-c2csc(-c3cccnc3)n2)cc1 | 1.95 (≈ 6.6 µM) | inactive | inactive | 15.6 (≈ 52.9 µM) |  | 0.97 (≈ 3.28 µM) | inactive | 7.81 (≈ 26.4 µM) | inactive | 7.81 (≈ 26.4 µM) |  | 3.9 (≈ 13.2 µM) | inactive | inactive |  |  |  |  |  |  | MIC (Enterococcus faecalis): inactive; MIC (Candida albicans): inactive; MIC (Talaromyces marneffei): inactive
O=c1oc2ccccc2cc1-c1csc(-c2cccnc2)n1 | 3.9 (≈ 12.7 µM) |  |  | 15.6 (≈ 51 µM) | 62.5 (≈ 204 µM) | 3.9 (≈ 12.7 µM) |  | 15.6 (≈ 51 µM) |  | 15.6 (≈ 51 µM) | 31.2 (≈ 102 µM) | 7.81 (≈ 25.5 µM) |  |  | 7.81 (≈ 25.5 µM) | 1.95 (≈ 6.37 µM) | 62.5 (≈ 204 µM) | 125 (≈ 408 µM) | 15.6 (≈ 51 µM) | 7.81 (≈ 25.5 µM) | MIC (Neisseria gonorrhoeae; RCMB 010076, 24 h): 62.5 µg/mL (≈ 204 µM)
GENTAMICIN |  | 0.48 µg/mL | 31.2 µg/mL |  |  |  | 7.81 µg/mL |  |  |  |  |  | 1.95 µg/mL | 0.24 µg/mL |  |  |  |  |  |  | 
Cc1nc(-c2cccnc2)sc1C(=O)/C=C/c1ccccc1 | 31.2 (≈ 102 µM) |  | inactive | 125 (≈ 408 µM) | 500 (≈ 1630 µM) | 31.2 (≈ 102 µM) | inactive | 62.5 (≈ 204 µM) | inactive | 125 (≈ 408 µM) | 125 (≈ 408 µM) | 62.5 (≈ 204 µM) |  |  |  | 125 (≈ 408 µM) |  | 500 (≈ 1630 µM) | 62.5 (≈ 204 µM) | 62.5 (≈ 204 µM) | 
CC(=O)c1sc(-c2cccnc2)nc1C | 0.24 (≈ 1.1 µM) |  |  | 3.9 (≈ 17.9 µM) | 7.81 (≈ 35.8 µM) | 0.06 (≈ 0.275 µM) |  | 0.48 (≈ 2.2 µM) |  | 1.95 (≈ 8.93 µM) | 3.9 (≈ 17.9 µM) | 0.24 (≈ 1.1 µM) |  |  | 3.9 (≈ 17.9 µM) | 3.9 (≈ 17.9 µM) | 500 (≈ 2290 µM) | 7.81 (≈ 35.8 µM) | 3.9 (≈ 17.9 µM) | 0.48 (≈ 2.2 µM) | MIC (Neisseria gonorrhoeae; RCMB 010076, 24 h): 15.6 µg/mL (≈ 71.6 µM); Ratio [2]: 2
